The record followed here is ChEMBL document CHEMBL3526063, “Metabolism and pharmacokinetics of JM6 in mice: JM6 is not a prodrug for Ro-61-8048” (Drug Metab Dispos, 2012).

The nature of series [1]: Plasma protein binding in human at 10 uM for 6 hrs by LC-MS/MS analysis. Particulars: read-out: PPB. The class given is ADME, cell-free. The essentials: (§1)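 Equilibrium dialysis: plasma fortified in triplicate (5 and 20 µM rat and mouse; 10 µM human) on donor side, PBS on receiver side; 37°C, 200 rpm, 6 h; both sides by LC-MS/MS.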
The nature of series [2]: Metabolic stability in mouse liver microsomes assessed as intrinsic clearance at 5 uM after 5 to 40 mins by LC-MS/MS analysis. The class given is ADME. As to conditions: read-out: CLH. (In general: Liver microsomes are a subcellular fraction often used to study metabolism.)
The nature of series [3]: Plasma protein binding in rat at 5 and 20 uM for 6 hrs by LC-MS/MS analysis. It is filed as ADME, cell-free. As to conditions: read-out: PPB. The method, boiled down:
as §1

Series [4] deals with Kynurenine 3-monooxygenase (Rattus norvegicus, UniProt O88867). In words: Inhibition of Wistar rat KMO assessed as 3-hydroxykynurenine formation preincubated for 5 mins using 100 uM kynurenine as substrate by LC-MS/MS analysis in presence of 3 mg/ml plasma protein. The essentials:
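KMO from Wistar rat liver (0.3 mg protein/ml) preincubated 5 min at 25°C with compound plus 3 mg/mL plasma protein in 100 mM potassium phosphate pH 7.4, 200 µM NADPH, G6PDH regenerating system. Started with 100 µM kynurenine, 40 min, stopped with TCA; 3-hydroxykynurenine by LC-MS/MS. 8-point 3-fold dilutions; triplicates, ≥2 runs.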

In series [5] the test system is Mus musculus. Briefly: Dose normalised AUC in C57BL/6N mouse at 0.05 mg/kg, po administered via gavage by LC-MS/MS analysis. The class given is ADME, organism-based. More on the design: dose 0.05 mg/kg, route oral. Particulars: in vivo. The essentials: (§2)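 Male C57BL/6N mice were dosed by oral gavage at 10 mL/kg with a fine suspension in 10% hydroxypropyl-β-cyclodextrin in 50 mM phosphate buffer, pH 7. Plasma was taken at non-serial time points (n=3 per time point), extracted with 0.1% formic acid in acetonitrile containing diclofenac as internal standard, and quantified by UPLC-MS/MS. Composite non-compartmental parameters came from mean concentrations; AUClast by linear trapezoid, kel from at least three terminal points.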

Series [6] in a line: Cmax in R6/2 mouse at 7.5 mg/kg/day, po. More on the design: dose 7.5 mg/kg/day, route oral. Particulars: in vivo. The class given is ADME, organism-based.
Series [7] is described as follows: Plasma clearance in C57BL/6N mouse at 5 mg/kg, iv administered as single dose by LC-MS/MS analysis. It is filed as ADME, organism-based. More on the design: dose 5 mg/kg, route intravenous. The essentials:
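Male C57BL/6N mice given 5 mg/kg iv bolus as 1 mg/mL filtered solution in DMSO:PEG400:water 10:50:40. Plasma extracted with acidified acetonitrile (diclofenac IS), analysed by LC-MS/MS. Composite non-compartmental parameters from mean concentrations (n=3 per time point); C0 back-extrapolated from first two points; kel from at least last three concentrations.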

Series [8] in a line: Half life in C57BL/6N mouse at 0.05 mg/kg, po administered via gavage by LC-MS/MS analysis. As to conditions: in vivo. The class given is ADME, organism-based. Also on record: dose 0.05 mg/kg, route oral. The essentials:
as §2

A short description of series [9]: AUC(infinity) in C57BL/6N mouse at 0.05 mg/kg, po administered via gavage by LC-MS/MS analysis. It is filed as ADME, organism-based. Also on record: time infinity, dose 0.05 mg/kg, route oral. As to conditions: plasma. The essentials:
as §2

Series [10] deals with Kynurenine 3-monooxygenase (Homo sapiens, UniProt O15229). Briefly: Inhibition of human KMO assessed as 3-hydroxykynurenine formation preincubated for 5 mins using 100 uM kynurenine as substrate by LC-MS/MS analysis in presence of 3 mg/ml plasma protein. The essentials:
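Liver mitochondrial KMO (mouse C57 BL/6J or human), 0.3 mg protein/mL in 100 mM potassium phosphate pH 7.4, 200 µM NADPH, NADPH-regenerating system, plus 3 mg/mL plasma protein. Compound pre-incubated 5 min at 25°C; 100 µM kynurenine started reaction for 40 min (mouse) or 60 min (human); TCA stop; 3-hydroxykynurenine by LC-MS/MS. IC50 from 8-point 3-fold series, triplicates, n≥2.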

A short description of series [11]: Cmax in C57BL/6N mouse at 0.05 mg/kg, po administered via gavage by LC-MS/MS analysis. The class given is ADME, organism-based. Also on record: dose 0.05 mg/kg, route oral. Particulars: in vivo. The method, boiled down: as §2
Series [12] can be described thus: Oral bioavailability in C57BL/6N mouse at 0.05 mg/kg administered via gavage by LC-MS/MS analysis. It is filed as ADME, organism-based. Particulars: in vivo. The essentials: (§3)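 Male C57BL/6N mice dosed by oral gavage (10 mL/kg) as fine suspensions in 10% hydroxypropyl-β-cyclodextrin in 50 mM phosphate buffer pH 7; dose formulations verified by LC-MS/MS. Plasma analysed by LC-MS/MS; composite non-compartmental parameters from mean concentrations (n=3 per time point), C0 set to zero. %F = dose-normalised po AUCinf over dose-normalised iv AUCinf, only within linear range.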

Series [13] concerns Mus musculus. In words: Dose normalised AUC in C57BL/6N mouse at 5 mg/kg, iv administered as single dose containing <0.4% Ro-61-8048 by LC-MS/MS analysis. The class given is ADME, organism-based. More on the design: dose 5 mg/kg, route intravenous. Particulars: in vivo. The essentials:
(§4)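 Single intravenous bolus of 5 mg/kg to male C57BL/6N mice, given as a filtered 1 mg/mL solution in DMSO:PEG400:water 10:50:40 (v/v). Plasma was extracted in acidified acetonitrile with diclofenac as internal standard and analysed by UPLC-MS/MS. Non-compartmental analysis used mean concentrations (n=3 per time point), with C0 back-extrapolated from the first two samples. AUCinf = AUClast + Ct/kel.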

Series [14] is described as follows: AUC(infinity) in C57BL/6N mouse at 5 mg/kg, iv administered as single dose containing <0.4% Ro-61-8048 by LC-MS/MS analysis. As to conditions: plasma. Also on record: time infinity, dose 5 mg/kg, route intravenous. The class given is ADME, organism-based. The essentials: as §4
Series [15] deals with Mus musculus. In words: Half life in C57BL/6N mouse at 10 mg/kg, po administered via gavage containing <0.4% Ro-61-8048 by LC-MS/MS analysis. The class given is ADME, organism-based. More on the design: dose 10 mg/kg, route oral. As to conditions: in vivo. The essentials:
as §2

The subject of series [16] is Mus musculus. In words: Dose normalised Cmax in C57BL/6N mouse at 10 mg/kg, po administered via gavage containing <0.4% Ro-61-8048 by LC-MS/MS analysis. It is filed as ADME, organism-based. As to conditions: in vivo. More on the design: dose 10 mg/kg, route oral. The essentials:
as §2

Another series relates to Liver. In words: Metabolic stability in mouse liver microsomes assessed as intrinsic clearance at 1 uM after 5 to 40 mins by LC-MS/MS analysis.
The nature of series [17]: Metabolic stability in mouse blood assessed as half life at 5 uM by LC-MS/MS analysis. The class given is ADME, tissue-based.
Series [18] in a line: Plasma clearance in C57BL/6N mouse at 5 mg/kg, iv administered as single dose containing <0.4% Ro-61-8048 by LC-MS/MS analysis. It is filed as ADME, organism-based. More on the design: dose 5 mg/kg, route intravenous. The essentials:
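Male C57BL/6N mice given 5 mg/kg iv bolus (1 mg/mL, DMSO:PEG400:water 10:50:40, filtered); dosed material carried Ro-61-8048 as impurity, which was also quantified in plasma. LC-MS/MS after acetonitrile/formic acid extraction; composite non-compartmental analysis of mean concentrations (n=3 per time point), C0 back-extrapolated, kel from ≥3 terminal points.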

The nature of series [19]: Cmax in mouse at 25 mg/kg, po. Also on record: dose 25 mg/kg, route oral. It is filed as ADME, organism-based. As to conditions: in vivo.
In series [20] the test system is Mus musculus. Briefly: AUC(infinity) in C57BL/6N mouse at 10 mg/kg, po administered via gavage containing <0.4% Ro-61-8048 by LC-MS/MS analysis. The class given is ADME, organism-based, Plasma. Also on record: time infinity, dose 10 mg/kg, route oral. As to conditions: in vivo. The method, boiled down:
as §2

In series [21] the test system is Mus musculus. Briefly: Tmax in C57BL/6N mouse at 10 mg/kg, po administered via gavage containing <0.4% Ro-61-8048 by LC-MS/MS analysis. The class given is ADME, organism-based. Also on record: dose 10 mg/kg, route oral. Particulars: in vivo. The method, boiled down: as §3

By IC50 is commonly meant the concentration needed to halve the response being measured. A word on the Cmax: it is the maximum level reached in the sampled fluid or tissue. For orientation: clearance means a measure of how efficiently the substance is removed, as volume per time. For orientation: half-life means the time needed for the level to fall by half in the phase considered. For orientation: AUC(0-inf) means total exposure, with the tail of the curve extrapolated. As a reminder, the bioavailability is dose-corrected exposure relative to a reference, in per cent. Read a low bioavailability as poor availability. Broadly, the AUC is the area under the concentration-time curve, a measure of exposure. A lower AUC goes with less exposure. One may read the Tmax as the time from dosing to the highest level.

Bounds are passed on as bounds.

Kynurenine 3-monooxygenase (Homo sapiens, UniProt O15229), sequence (O15229 whole entry): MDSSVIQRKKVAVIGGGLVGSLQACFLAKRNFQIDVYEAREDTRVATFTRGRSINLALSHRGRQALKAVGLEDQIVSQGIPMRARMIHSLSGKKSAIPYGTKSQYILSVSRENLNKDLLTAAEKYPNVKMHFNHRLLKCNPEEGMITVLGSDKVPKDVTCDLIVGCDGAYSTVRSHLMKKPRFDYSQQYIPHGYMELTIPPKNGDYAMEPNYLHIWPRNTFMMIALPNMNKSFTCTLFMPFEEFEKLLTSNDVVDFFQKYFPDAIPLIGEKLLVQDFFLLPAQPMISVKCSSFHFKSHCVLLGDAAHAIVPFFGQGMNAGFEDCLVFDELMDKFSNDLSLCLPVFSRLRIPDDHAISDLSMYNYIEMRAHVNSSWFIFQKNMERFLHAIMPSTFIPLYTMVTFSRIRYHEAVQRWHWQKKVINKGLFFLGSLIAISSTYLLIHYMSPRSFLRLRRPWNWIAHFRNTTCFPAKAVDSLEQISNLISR
Kynurenine 3-monooxygenase (Rattus norvegicus, UniProt O88867), sequence (O88867 whole entry): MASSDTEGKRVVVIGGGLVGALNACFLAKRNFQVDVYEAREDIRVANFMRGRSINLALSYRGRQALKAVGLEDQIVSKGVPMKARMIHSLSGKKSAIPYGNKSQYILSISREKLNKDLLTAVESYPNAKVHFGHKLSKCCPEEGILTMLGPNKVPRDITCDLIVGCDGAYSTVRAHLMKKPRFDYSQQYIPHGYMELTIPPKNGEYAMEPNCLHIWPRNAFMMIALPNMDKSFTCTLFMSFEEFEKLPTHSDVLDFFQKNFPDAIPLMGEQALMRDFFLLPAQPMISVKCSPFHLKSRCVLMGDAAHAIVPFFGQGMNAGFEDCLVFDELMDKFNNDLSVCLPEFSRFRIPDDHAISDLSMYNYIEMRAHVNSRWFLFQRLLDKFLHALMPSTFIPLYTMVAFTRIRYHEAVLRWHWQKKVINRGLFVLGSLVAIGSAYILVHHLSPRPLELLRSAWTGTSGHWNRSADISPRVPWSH

In the case of `COc1ccc(S(=O)(=O)Nc2nc(-c3cccc([N+](=O)[O-])c3)cs2)cc1OC`, in [1], the fraction unbound at 6 h, 10 µM is less than 0.01. Further, in series [2], the microsomal CLint at 5 µM is less than 29 µL/min/mg. Also, the fraction unbound at 6 h in series [3] was less than 0.01. Moreover, the values for the IC50 in series [4] and in series [10] were 8 µM and greater than 30 µM, respectively. The AUC/dose in the series on Mus musculus [5] was 90000 nM·kg·h/mg. The highest concentration (Cmax) is 280 nM in [6] and 550 nM in [11]. This compound had a clearance in series [7] of 0.3 mL/min/kg. In series [8], the half-life was 5.2 h. The compound also had an AUC(0-inf) in series [9] of 4.5 µM·h. The bioavailability in series [12] came to 70%.
In the series with Mus musculus [13], `COc1ccc(S(=O)(=O)Nc2nc(-c3cccc([N+](=O)[O-])c3)c(CN3CCCCC3)s2)cc1OC` came in with an AUC/dose of 1000 nM·kg·h/mg. In [14], this compound gave an AUC(0-inf) of 5.2 µM·h. Also, the t1/2 in the series with Mus musculus [15] came out at 1.1 h. In the series on Mus musculus [16], this compound had a Cmax/dose of 110 nM. In addition, the CLH with Liver was determined as 220 µL/min/mg. Also, the half-life at 5 µM in series [17] is greater than 2.5 h. The clearance in series [18] was 31.7 mL/min/kg. For the same compound, the Cmax in series [19] was 3400 nM. The AUC in the series with Mus musculus [20] was 1.1 µM·h. Also, the Tmax with Mus musculus [21] worked out at 0.5 h.
